# Test results taken from ChEMBL document CHEMBL4028805, “Phenylthiazole Antibacterial Agents Targeting Cell Wall Synthesis Exhibit Potent Activity in Vitro and in Vivo against Vancomycin-Resistant Enterococci” (J Med Chem, 2017).
# Active and inactive are the calls of the source.
# Columns and labels:
# [1] = system: Enterococcus faecalis; assay: Antibacterial activity against vancomycin-resistant Enterococcus faecalis ATCC 51299 assessed as ratio of MIC after and before 6 serial passages measured after 18 hrs by broth microdillution method; format: functional
# In short: (§1)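 Multi-step selection over 14 passages in two weeks. McFarland 0.5 inoculum diluted 1:300 in TSB (E. faecalis) or BHI (E. faecium) to 1 × 10^5 CFU/mL. Each passage reinoculated at ~5 × 10^5 CFU/mL from the sub-inhibitory well of the previous plate. Compounds serially diluted in triplicate, incubated ≥18 h at 37 °C, MIC read visually. Resistance defined as >4-fold MIC rise.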
# [2] = system: Escherichia coli; assay: Antibacterial activity against Escherichia coli 1411 harboring delta-acrAB after 18 to 22 hrs in absence of colistin by broth microdilution method; format: functional
# [3] = system: Pseudomonas aeruginosa; assay: Antibacterial activity against Pseudomonas aeruginosa ATCC 15442 after 18 to 22 hrs in presence of 1/4 times MIC colistin by broth microdilution method; format: functional
# In short: (§2)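 Broth microdilution per CLSI guidelines. Gram-negatives grown in TSB. Each strain tested alone and again with colistin at ¼ × MIC to permeabilize the outer membrane. Plates incubated at 37 °C for 18–22 h. MIC read as the lowest concentration showing no visible growth.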
# [4] = system: Enterococcus faecalis; assay: Bactericidal activity against vancomycin-resistant Enterococcus faecalis clinical isolates after 18 to 22 hrs by broth microdilution method; format: functional
# In short: (§3)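 MBC follows the broth microdilution MIC. 5 μL aliquots spotted onto TSA (E. faecalis) or BHI agar (E. faecium), incubated 37 °C for 18–22 h. MBC is the concentration giving >99% reduction in bacterial count. MBC50 is the value for 50% of isolates.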
# [5] = system: HRT-18 cell line; assay: Cytotoxicity against human HRT18 cells assessed as reduction in cell viability at 40 ug/ml after 24 hrs by MTS assay; format: cell-based; details: hrt-18, 24 h
# In short: (§4)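 HRT-18 cells maintained in RPMI-1640 with 10% fetal horse serum at 37 °C, 5% CO2. Exposed to 5, 10, 20 or 40 μg/mL for 2 or 24 h, then MTS added and absorbance read at 490 nm. Viability expressed relative to untreated cells, n ≥ 3, one-way ANOVA with Dunnett's test.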
# [6] = system: Enterococcus faecalis; assay: Antibacterial activity against vancomycin-resistant Enterococcus faecalis clinical isolates after 18 to 22 hrs by broth microdilution method; format: functional
# In short: (§5)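 CLSI broth microdilution against panels of enterococcal isolates. E. faecalis grown in TSB, E. faecium in BHI, 37 °C for 18–22 h. MIC is the lowest concentration without visible growth. MIC50 is the value inhibiting 50% of isolates in each group.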
# [7] = system: Escherichia coli; assay: Antibacterial activity against Escherichia coli O157:H7 ATCC 35150 after 18 to 22 hrs in absence of colistin by broth microdilution method; format: functional
# [8] = system: Enterococcus faecium; assay: Antibacterial activity against vancomycin-resistant Enterococcus faecium ATCC 700221 after 18 to 22 hrs in absence of colistin by broth microdilution method; format: functional
# [9] = system: Enterococcus faecium; assay: Antibacterial activity against vancomycin-resistant Enterococcus faecium ATCC HM-968 after 14 serial passages measured after 18 hrs by broth microdillution method; format: functional; in short: as §1
# [10] = system: Enterococcus faecalis; assay: Antibacterial activity against vancomycin-resistant Enterococcus faecalis HM-201 infected in Caenorhabditis elegans AU37 assessed as reduction in bacterial burden at 20 ug/ml after 18 hrs by CFU-based […] analysis relative to control; format: functional; parameters: scale not given: the % may be the effect or the level left
# In short: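 C. elegans AU37 adults infected on an E. faecalis HM-201 lawn for 2 h, washed in M9, 20–25 worms per well. Treated in triplicate with 20 μg/mL, with water as negative control. Worms washed, lysed with silicon carbide by vortexing, diluted serially and plated on TSA with 50 μg/mL gentamicin. CFU counted after 18 h at 37 °C and expressed as % reduction versus untreated worms.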
# [11] = system: Enterococcus faecalis; assay: Antibacterial activity against Enterococcus faecalis clinical isolates after 18 to 22 hrs by broth microdilution method; format: functional; in short: as §5
# [12] = system: Enterococcus faecalis; assay: Bactericidal activity against vancomycin-resistant Enterococcus faecalis HM-201 at 4 times MIC after 2 hrs by time-kill assay; format: functional
# In short: (§6)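 Late-log cells diluted to ~5 × 10^6 CFU/mL and exposed in triplicate to 4 × MIC, in TSB (E. faecalis HM-201) or BHI (E. faecium ATCC 700221) at 37 °C. Sampled at 0, 2, 4, 6, 8, 10, 12 and 24 h, diluted serially in PBS and plated on TSA or BHI agar. CFU/mL counted after 18–22 h. DMSO served as negative control.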
# [13] = system: Enterococcus faecium; assay: Bactericidal activity against Vancomycin-resistant Enterococcus faecium clinical isolates after 18 to 22 hrs by broth microdilution method; format: functional; in short: as §3
# [14] = system: Enterobacter cloacae; assay: Antibacterial activity against Enterobacter cloacae BAA-1154 after 18 to 22 hrs in presence of 1/4 times MIC colistin by broth microdilution method; format: functional; in short: as §2
# [15] = system: Enterococcus faecium; assay: Antibacterial activity against Enterococcus faecium clinical isolates after 18 to 22 hrs by broth microdilution method; format: functional
# In short: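 Enterococcus faecium grown in BHI. MIC by CLSI broth microdilution, 37 °C for 18–22 h. Lowest concentration with no visible growth taken as MIC, reported as MIC50 across the isolates.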
# [16] = system: Enterococcus faecium; assay: Bactericidal activity against vancomycin-resistant Enterococcus faecium ATCC 700221 at 4 times MIC after 4 hrs by time-kill assay; format: functional; in short: as §6
# [17] = system: Klebsiella pneumoniae; assay: Antibacterial activity against Klebsiella pneumoniae BAA-1706 after 18 to 22 hrs in presence of 1/4 times MIC colistin by broth microdilution method; format: functional; in short: as §2
# [18] = system: Pseudomonas aeruginosa; assay: Antibacterial activity against Pseudomonas aeruginosa ATCC 15442 after 18 to 22 hrs in absence of colistin by broth microdilution method; format: functional
# [19] = Toxicity in Caenorhabditis elegans AU37 assessed as worm survival at 20 ug/ml after 24 hrs by microscopic analysis; details: AU37, caenorhabditis elegans
# In short: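 Adult C. elegans AU37, 15–20 per well, exposed in triplicate to 10 or 20 μg/mL, with sterile water as negative control. Viability checked by microscopy. Result reported as percent viable worms after 24 h exposure.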
# [20] = system: Enterobacter cloacae; assay: Antibacterial activity against Enterobacter cloacae BAA-1154 after 18 to 22 hrs in absence of colistin by broth microdilution method; format: functional
# [21] = system: Enterococcus faecalis; assay: Bactericidal activity against Enterococcus faecalis clinical isolates after 18 to 22 hrs by broth microdilution method; format: functional
# In short: (§7)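 MBC determined after the broth microdilution MIC. 5 μL aliquots plated onto TSA (E. faecalis) or BHI agar (E. faecium) and incubated at 37 °C for 18–22 h. MBC is the concentration giving >99% reduction in cell count, reported as MBC50.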
# [22] = system: Acinetobacter baumannii; assay: Antibacterial activity against Acinetobacter baumanii ATCC 19606 after 18 to 22 hrs in absence of colistin by broth microdilution method; format: functional; details: ATCC 19606 = CIP 70.34 = JCM 6841; in short: as §2
# [23] = system: Escherichia coli; assay: Antibacterial activity against Escherichia coli O157:H7 ATCC 35150 after 18 to 22 hrs in presence of 1/4 times MIC colistin by broth microdilution method; format: functional
# [24] = system: Enterococcus faecalis; assay: Synergistic antimicrobial activity against Enterococcus faecalis ATCC 49532 after 20 hrs in presence of ciprofloxacin by checkerboard assay; format: functional
# In short: (§8)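 Checkerboard in TSB with a starting inoculum of 1×10^5 CFU/mL. Compound and antibiotic diluted from 2× or 4× MIC along perpendicular axes. Incubated 20 h at 37 °C. ΣFIC calculated: ≤0.5 synergy, >0.5 to <2 additive, 2–4 indifference, >4 antagonism.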
# [25] = system: Staphylococcus aureus; assay: Antibacterial against Methicillin-Resistant Staphylococcus aureus after 18 to 20 hrs by broth microdilution method; format: functional
# [26] = system: HRT-18 cell line; assay: Cytotoxicity against human HRT18 cells assessed as reduction in cell viability up to 40 ug/ml after 2 hrs by MTS assay; format: cell-based; details: hrt-18, 2 h; in short: as §4
# [27] = system: Enterococcus faecalis; assay: Antibacterial activity against Enterococcus faecalis ATCC 31975 at 4 to 8 times MIC after 48 hrs by broth microdillution method; format: functional
# In short: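 Single-step resistance selection. Cultures of 5 × 10^8 to 5 × 10^10 CFU/mL spread on TSA containing compound at 2×, 4× or 8× MIC and incubated aerobically at 37 °C for 48 h. Colony MICs rechecked by broth microdilution. Frequency calculated as resistant colonies per inoculum.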
# [28] = system: HRT-18 cell line; assay: Cytotoxicity against human HRT18 cells assessed as reduction in cell viability at 20 ug/ml after 24 hrs by MTS assay; format: cell-based; details: hrt-18, 24 h; in short: as §4
# [29] = system: Enterococcus faecalis; assay: Synergistic antimicrobial activity against Enterococcus faecalis ATCC 49533 after 20 hrs in presence of ciprofloxacin by checkerboard assay; format: functional; in short: as §8
# [30] = system: Acinetobacter baumannii; assay: Antibacterial activity against Acinetobacter baumanii ATCC 19606 after 18 to 22 hrs in presence of 1/4 times MIC colistin by broth microdilution method; format: functional; details: ATCC 19606 = CIP 70.34 = JCM 6841; in short: as §2
# [31] = system: Klebsiella pneumoniae; assay: Antibacterial activity against Klebsiella pneumoniae BAA-1706 after 18 to 22 hrs in absence of colistin by broth microdilution method; format: functional
# [32] = system: Enterococcus faecium; assay: Bactericidal activity against Enterococcus faecium after 18 to 22 hrs by broth microdilution method; format: functional; in short: as §7
# [33] = system: Escherichia coli; assay: Antibacterial activity against tolC deficient Escherichia coli assessed as formation of misshapen cells at 125 ug/ml after 30 mins in presence of sucrose by FM4-64/DAPI/SYTOX Green staining-based deconvolution microscopic analysis; format: functional
# [34] = system: Bacillus subtilis; assay: Antibacterial activity against Bacillus subtilis assessed as cell shape defects at 1 times MIC after 2 hrs in presence of methylsulfonyl methane by phase contrast microscopic analysis; format: functional
# In short: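 B. subtilis grown in LB at 37 °C to OD600 ~0.2 and treated, with or without MSM for osmotic stabilization, for 30 min or 2 h. Stained with FM 4-64 (1 μg/mL), DAPI (1 μg/mL) and SYTOX Green (1 μg/mL) to score permeability. Examined by deconvolution and phase-contrast microscopy.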
# [35] = system: Escherichia coli; assay: Antibacterial activity against tolC deficient Escherichia coli assessed as cell lysis at 125 ug/ml after 2 hrs in presence of sucrose by FM4-64/DAPI/SYTOX Green staining-based deconvolution microscopic analysis; format: functional
# [36] = system: Escherichia coli; assay: Antibacterial activity against tolC deficient Escherichia coli assessed as formation of spheroplasts at 125 ug/ml after 30 mins in presence of sucrose by FM4-64/DAPI/SYTOX Green staining-based deconvolution microscopic analysis; format: functional
smiles,measurement,setting,value
CCCCC#Cc1ccc(-c2nc(C)c(/C(C)=N/NC(=N)N)s2)cc1,Ratio,[1],1
same,MIC,[2],8 mg/L
same,MIC,[3],1 mg/L
same,MBC50,[4],4 mg/L
same,Activity,[5],Toxic
same,MIC50,[6],4 mg/L
same,MIC,[7],> 128 mg/L
same,MIC,[8],0.5 mg/L
same,Activity,[9],Active
same,Activity,[10],94%
same,MIC50,[11],8 mg/L
same,Activity,[12],Active
same,MBC50,[13],4 mg/L
same,MIC,[14],1 mg/L
same,MIC50,[15],4 mg/L
same,Activity,[16],Active
same,MIC,[17],1 mg/L
same,MIC,[18],> 128 mg/L
same,"survival at 24 h, 20 ug/ml",[19],90%
same,MIC,[20],> 128 mg/L
same,MBC50,[21],8 mg/L
same,MIC,[22],8 mg/L
same,MIC,[23],1 mg/L
same,fractional inhibitory concentration index (FICI),[24],0.63 - 1
same,MIC,[25],1.3 to 5.6 mg/L
same,Activity,[26],Non-Toxic
same,Activity,[27],Active
same,Activity,[28],Non-Toxic
same,fractional inhibitory concentration index (FICI),[29],0.63 - 1
same,MIC,[30],1 mg/L
same,MIC,[31],> 128 mg/L
same,MBC50,[32],4 mg/L
N[C@@H]1CONC1=O,Activity,[33],Active
same,Activity,[34],Active
same,Activity,[35],Active
same,Activity,[36],Active
CC[C@H]1OC(=O)[C@H](C)[C@@H](O[C@H]2C[C@@](C)(OC)[C@@H](O)[C@H](C)O2)[C@H](C)[C@@H](O[C@@H]2O[C@H](C)C[C@H](N(C)C)[C@H]2O)[C@](C)(O)C[C@@H](C)C(=O)[C@H](C)[C@@H](O)[C@]1(C)O [ERYTHROMYCIN],MIC,[3],1 mg/L
same,MIC,[7],64 mg/L
same,MIC,[14],1 mg/L
same,MIC,[17],0.5 mg/L
same,MIC,[18],128 mg/L
same,MIC,[20],128 mg/L
same,MIC,[22],8 mg/L
same,MIC,[23],1 mg/L
same,MIC,[30],0.5 mg/L
same,MIC,[31],128 mg/L
